Each block holds one compound with its values, some of them ahead of it.
Legend:
KPC cells = assay: Quantitative proteomics in KPC cells; type: cell-based, mouse; conditions: 1 μM, 8 hours
Summary of the method: (§1)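 TMT-multiplexed LC-MS proteomics. Cells were treated with DMSO (biological triplicate) or test compound (MM.1S: 0.2 μM, 6 h; KPC: 1 μM, 8 h), harvested by centrifugation at 4 °C and lysed in 8 M urea/EPPS pH 8.5. 200 μg protein was reduced, alkylated and precipitated, digested with LysC 12 h at room temperature then trypsin 6 h at 37 °C, TMT-labelled, high-pH fractionated (96→24) and run on an Orbitrap Fusion Lumos.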

FAK [1] = target: FAK (Mus musculus, UniProt P34152); assay: Immunoblot of FAK degradation in KPC cells; type: cell-based
Summary of the method: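 Murine pancreatic KPC cells (RPMI, 10% FBS) were exposed to 500 nM or 1 μM test compound over a time course. RIPA lysates were immunoblotted, with FAK band intensity normalised to β-actin in ImageJ. Blots are representative of two independent experiments.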

FAK [2] = target: FAK (Homo sapiens, UniProt Q05397); assay: Immunoblot of FAK degradation in PATU-8988T cells; type: cell-based; conditions: 0.1–5 μM, 24 h
Summary of the method: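 Human PATU-8988T pancreatic cells (DMEM, 10% FBS) were treated 24 h with test compound at 0.1–5 μM. FAK was assessed by immunoblot of RIPA lysates and normalised to β-actin. Two independent experiments.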

HEK293T cells = assay: Quantitative proteomics in HEK293T cells; type: cell-based; conditions: human HEK293T cells, 10 hour treatment
BRD4 [3] = target: T1, BRD4 (Homo sapiens, UniProt O60885); assay: Immunoblot of BRD4 degradation in parental and KEAP1 knockdown OVCAR8 cells; type: cell-based
Summary of the method: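 OVCAR8 cells were grown in DMEM with 10% FBS. KEAP1 knockdown lines came from shRNA lentivirus made in HEK293T, used with polybrene (10 μg/mL) and selected with puromycin (1 μg/mL); knockdown was checked by Western blot. Parental and knockdown cells were treated with test compound for 16 h, then immunoblotted. BRD4 was normalised to β-actin. Two independent experiments.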

BRD4 [4] = target: T1, BRD4; assay: Immunoblot of BRD4 degradation in MM.1S cells; type: cell-based
Summary of the method: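 MM.1S cells were treated with test compound for 16 h (24 h in the initial screen). For rescue, cells were pretreated 2 h with 10 μM KEAP1 inhibitor, 10 μM JQ1 or 1 μM MLN4924. Lysates in RIPA were BCA-normalised, run on 4–12% gels and blotted to PVDF with IRDye secondaries. BRD4 bands were quantified relative to β-actin. Two independent experiments.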

BRD4/3/2 = assay: Immunoblot of BRD4/3/2 in MM.1S cells; type: cell-based, human; conditions: indicated time points
Summary of the method: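 MM.1S cells were grown in RPMI with 10% FBS at 37 °C and 5% CO2, then given DMSO or test compound for a time course. Cells were lysed in RIPA with protease and phosphatase inhibitors. BCA-equalised protein was run on 4–12% gels and transferred to PVDF. Primary antibodies ran overnight at 4 °C and IRDye secondaries 1 h at room temperature. BRD4/3/2 bands were normalised to β-actin by densitometry. Two independent experiments.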

MM.1S proteome = assay: Multiplexed mass spectrometry-based proteomics in MM.1S cells; type: cell-based, human; conditions: 200 nM, 6 hours
Summary of the method: as §1

KEAP1-BRD4BD2 = KEAP1-BRD4BD2 (Homo sapiens, UniProt O60885+Q14145); assay: KEAP1-BRD4BD2 dimerization TR-FRET assay; type: biochemical
Summary of the method: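 TR-FRET mix: 200 nM biotinylated human BRD4BD2, 200 nM Alexa Fluor 647-labelled human KEAP1 (residues 321–609, insect-cell expressed, SpyCatcher-labelled) and 2 nM Eu-streptavidin. Buffer was 50 mM Tris pH 8.0, 200 mM NaCl, 0.1% Pluronic F-68, 0.5% BSA and 1 mM TCEP; compound was titrated. After 15 min at room temperature, excitation was 337 nm and the 665/620 nm ratio was read over thirty 200-s cycles. Mean ± SD of ≥3 technical replicates; two independent experiments.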

Chain of FAK (Mus musculus, UniProt P34152) (P34152 whole entry): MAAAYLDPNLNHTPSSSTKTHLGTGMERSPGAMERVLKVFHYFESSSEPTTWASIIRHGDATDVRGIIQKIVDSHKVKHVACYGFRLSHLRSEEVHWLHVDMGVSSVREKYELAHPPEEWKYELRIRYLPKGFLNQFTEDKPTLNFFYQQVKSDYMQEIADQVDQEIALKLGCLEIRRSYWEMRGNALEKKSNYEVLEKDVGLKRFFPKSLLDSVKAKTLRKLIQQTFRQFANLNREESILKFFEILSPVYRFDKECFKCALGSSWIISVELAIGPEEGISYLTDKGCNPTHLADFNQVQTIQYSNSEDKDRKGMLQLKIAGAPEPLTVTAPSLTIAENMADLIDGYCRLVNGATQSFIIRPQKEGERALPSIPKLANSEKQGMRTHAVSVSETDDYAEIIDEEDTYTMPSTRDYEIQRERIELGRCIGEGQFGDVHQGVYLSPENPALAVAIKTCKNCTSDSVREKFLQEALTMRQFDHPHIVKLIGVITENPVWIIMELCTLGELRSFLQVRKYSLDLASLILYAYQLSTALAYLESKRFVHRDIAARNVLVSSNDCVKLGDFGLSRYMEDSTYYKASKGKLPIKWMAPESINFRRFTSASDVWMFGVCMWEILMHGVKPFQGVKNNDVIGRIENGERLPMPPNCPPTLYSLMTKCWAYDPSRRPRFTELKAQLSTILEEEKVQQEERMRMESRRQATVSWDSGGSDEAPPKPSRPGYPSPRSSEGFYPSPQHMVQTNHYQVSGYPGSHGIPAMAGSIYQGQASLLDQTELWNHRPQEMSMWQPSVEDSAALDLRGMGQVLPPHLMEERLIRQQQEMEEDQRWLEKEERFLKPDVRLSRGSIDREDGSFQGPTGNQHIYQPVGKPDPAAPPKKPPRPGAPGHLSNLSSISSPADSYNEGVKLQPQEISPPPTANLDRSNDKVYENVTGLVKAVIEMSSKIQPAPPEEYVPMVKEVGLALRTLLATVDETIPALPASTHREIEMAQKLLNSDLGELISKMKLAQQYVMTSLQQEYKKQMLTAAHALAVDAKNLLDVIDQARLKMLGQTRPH
Chain of KEAP1-BRD4BD2 (Q14145 321-609 limits assumed, other chains not shown): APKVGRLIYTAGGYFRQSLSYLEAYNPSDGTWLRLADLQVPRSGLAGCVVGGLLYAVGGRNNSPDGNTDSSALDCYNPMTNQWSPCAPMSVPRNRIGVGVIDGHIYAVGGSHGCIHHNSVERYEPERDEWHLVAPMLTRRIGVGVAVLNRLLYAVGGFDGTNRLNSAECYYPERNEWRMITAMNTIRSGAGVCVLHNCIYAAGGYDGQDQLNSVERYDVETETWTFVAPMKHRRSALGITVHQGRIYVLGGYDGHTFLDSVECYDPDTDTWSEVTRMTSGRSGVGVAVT
Chain of FAK (Homo sapiens, UniProt Q05397) (Q05397 whole entry): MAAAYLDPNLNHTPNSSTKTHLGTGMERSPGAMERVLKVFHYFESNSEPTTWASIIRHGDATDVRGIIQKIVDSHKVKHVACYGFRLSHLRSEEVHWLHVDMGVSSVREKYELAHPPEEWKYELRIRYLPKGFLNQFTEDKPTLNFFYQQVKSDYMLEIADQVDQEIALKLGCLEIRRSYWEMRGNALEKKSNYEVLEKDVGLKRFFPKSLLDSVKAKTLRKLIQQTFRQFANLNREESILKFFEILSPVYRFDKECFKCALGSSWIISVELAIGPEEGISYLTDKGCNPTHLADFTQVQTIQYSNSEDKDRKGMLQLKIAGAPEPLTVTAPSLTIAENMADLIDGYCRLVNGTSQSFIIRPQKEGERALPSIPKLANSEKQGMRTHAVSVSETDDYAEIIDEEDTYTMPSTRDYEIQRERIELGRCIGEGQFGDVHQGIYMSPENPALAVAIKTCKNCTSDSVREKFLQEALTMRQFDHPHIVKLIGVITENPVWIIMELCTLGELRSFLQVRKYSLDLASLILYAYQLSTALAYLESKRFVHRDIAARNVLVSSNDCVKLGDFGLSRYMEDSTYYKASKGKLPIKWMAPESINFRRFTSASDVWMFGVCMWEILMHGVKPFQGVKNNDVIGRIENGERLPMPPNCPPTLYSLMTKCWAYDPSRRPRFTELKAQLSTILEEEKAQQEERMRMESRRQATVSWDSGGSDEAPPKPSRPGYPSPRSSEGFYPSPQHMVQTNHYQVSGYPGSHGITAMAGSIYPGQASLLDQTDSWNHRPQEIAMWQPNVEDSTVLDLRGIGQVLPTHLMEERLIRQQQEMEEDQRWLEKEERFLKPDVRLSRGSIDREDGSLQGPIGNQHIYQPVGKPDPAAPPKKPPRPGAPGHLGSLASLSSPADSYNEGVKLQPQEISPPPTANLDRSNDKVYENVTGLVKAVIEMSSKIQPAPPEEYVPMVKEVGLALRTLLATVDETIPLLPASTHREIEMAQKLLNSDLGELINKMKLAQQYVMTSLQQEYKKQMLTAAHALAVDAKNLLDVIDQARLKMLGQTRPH

time of maximal FAK degradation (FAK [1]; 500 nM): 24 h
time of maximal FAK degradation (FAK [1]; 1 μM): 8 h
FAK degradation (FAK [2]): did not observe degradation of FAK
Compound: COc1cc([C@@H](CC(=O)O)c2ccc(C)c(CN3C[C@@H](C)Oc4cc(CCCN5CCN(c6ccc(Nc7ncc(Cl)c(Nc8ccccc8S(=O)(=O)C(C)C)n7)cc6)CC5)ccc4S3(=O)=O)c2)cc2nnn(C)c12 [NJH-04–098, (S)-3-(3-(((R)-7-(3-(4-(4-((5-chloro-4-((2-(isopropylsulfonyl)phenyl)amino)pyrimidin-2-yl)amino)phenyl)piperazin-1-yl)propyl)-4-methyl-1,1-dioxido-3,4-dihydro-2H-benzo[b][1,4,5]oxathiazepin-2-yl)methyl)-4-methylphenyl)-3-(7-methoxy-1-methyl-1H-benzo[d][1,2,3]triazol-5-yl)propanoic acid]
proteins downregulated across the proteome (KPC cells): only FAK (PTK2) was significantly downregulated across the proteome

Compound: Cc1ccc(C(CC(=O)O)c2cc(OCC(=O)NCCOCCOCCN3CCN(c4ccc(Nc5ncc(Cl)c(Nc6ccccc6S(=O)(=O)C(C)C)n5)cc4)CC3)c3c(c2)nnn3C)cc1CN1CC(C)Oc2ccccc2S1(=O)=O (centres unmarked) [DGY-03–188, 3-(7-(2-((2-(2-(2-(4-(4-((5-chloro-4-((2-(isopropylsulfonyl)phenyl)amino)pyrimidin-2-yl)amino)phenyl)piperazin-1-yl)ethoxy)ethoxy)ethyl)amino)-2-oxoethoxy)-1-methyl-1H-benzo[d][1,2,3]triazol-5-yl)-3-(4-methyl-3-((4-methyl-1,1-dioxido-3,4-dihydro-2H-benzo[b][1,4,5]oxathiazepin-2-yl)methyl)phenyl)propanoic acid]
degradation across the whole proteome (HEK293T cells): did not induce any degradation across the whole proteome

effect on BRD4 abundance (BRD4 [3]; KEAP1 knockdown (KEAP1^KD) OVCAR8 cells, 16 h): no effect on BRD4 abundance
BRD4 degradation (BRD4 [3]; OVCAR8 cells, 1 μM): induces degradation of BRD4
concentration of maximal BRD4 degradation (BRD4 [3]; parental OVCAR8 cells, 16 hours): 1 µM
BRD4 degradation, enantiomers compared (BRD4 [4]; MM1.S cells, 24-hour treatment at 1 μM): induced stronger degradation of BRD4
BRD4 degradation after pre-treatment with MLN4924 (BRD4 [4]; MM.1S cells, 1 μM MLN4924 2 h prior, then 16 hrs): BRD4 degradation was blocked
BRD4 degradation after pre-treatment with excess (+)-JQ1 or KI-696 (BRD4 [4]; MM.1S cells, 10 μM JQ1 or 10 μM KEAP1 inhibitor 2 h prior, then 16 hrs): abolished
concentration at which KEAP1-BRD4BD2 dimerization is promoted (KEAP1-BRD4BD2): approximately 100 nM
Compound: COc1cc([C@@H](CC(=O)O)c2ccc(C)c(CN3C[C@@H](C)Oc4cc(CCCCCCNC(=O)C[C@@H]5N=C(c6ccc(Cl)cc6)c6c(sc(C)c6C)-n6c(C)nnc65)ccc4S3(=O)=O)c2)cc2nnn(C)c12 [DGY-06–177-pk2, (S)-3-(3-(((R)-7-(6-(2-((S)-4-(4-chlorophenyl)-2,3,9-trimethyl-6H-thieno[3,2-f][1,2,4]triazolo[4,3-a][1,4]diazepin-6-yl)acetamido)hexyl)-4-methyl-1,1-dioxido-3,4-dihydro-2H-benzo[b][1,4,5]oxathiazepin-2-yl)methyl)-4-methylphenyl)-3-(7-methoxy-1-methyl-1H-benzo[d][1,2,3]triazol-5-yl)propanoic acid]
degradation of BRD4 versus BRD2 and BRD3 by immunoblotting (BRD4/3/2): preferentially induces BRD4 degradation while largely sparing BRD2&3
selectivity of degradation across the proteome (MM.1S proteome): BRD4 as the only significantly downregulated protein

Source: paper PMC9588736 (Cell chemical biology, 2022)
